Measurements pooled from the literature.
Organism: Bacillus subtilis
Effect on: microbial growth

| Compound | test | test system | conditions | MIC |
| --- | --- | --- | --- | --- |
| CCCCCCCCCCCC(=O)C(F)(F)P(=O)(O)O | – | ATCC23857 | – | > 200 µg/mL |
| CCCCCCCCCC(=O)N[C@@H](Cc1c[nH]c2ccccc12)C(=O)N[C@H](CC(N)=O)C(=O)N[C@@H](CC(=O)O)C(=O)N[C@@H]1C(=O)NCC(=O)N[C@@H](CCCN)C(=O)N[C@@H](CC(=O)O)C(=O)N[C@H](C)C(=O)N[C@@H](CC(=O)O)C(=O)NCC(=O)N[C@H](CO)C(=O)N[C@@H]([C@H](C)CC(=O)O)C(=O)N[C@@H](CC(=O)c2ccccc2N)C(=O)O[C@@H]1C | broth dilution | 168 | – | 0.25 µg/mL |
| CCCCCCCCCCCCCCCC(=O)NP(=O)(O)O | – | ATCC23857 | – | > 200 µg/mL |
| CCCCCCCCCCCC(=O)OC[C@H]1O[C@@H](n2cc(C)c(=O)[nH]c2=O)C[C@@H]1OC(=O)c1ccc(C(C)(C)C)cc1 | broth dilution | – | – | 1 µg/mL |
| CO[C@@H]1[C@@H](OC(N)=O)[C@@H](O)[C@H](Oc2ccc3c(O)c(NC(=O)c4ccc(O)c(CC=C(C)C)c4)c(=O)oc3c2C)OC1(C)C | broth dilution | ATCC6633 | – | < 6.25 µM |
| CCC1C(=NOCc2cn(-c3ccccc3)nn2)CC(c2ccccc2)OC1c1ccccc1 (stereo not shown) | broth dilution | MTCC121 | 24 h | 25 µg/mL |
| CCCCCCCC(=O)CP(=O)(O)O | – | ATCC23857 | – | > 200 µg/mL |
| Cc1c(NN=C(C#N)C2=NC(=O)CS2)c(=O)n(-c2ccccc2)n1C | broth dilution | – | – | 0.98 µg/mL |
| CC1C(=NOCc2cn(-c3ccccc3)nn2)CC(c2ccccc2)OC1c1ccccc1 (stereo not shown) | broth dilution | MTCC121 | 24 h | 50 µg/mL |
| Oc1cc(Cl)ccc1Oc1ccc(Cl)cc1Cl | – | – | – | 1.8 µg/mL |
